The values below come from ChEMBL document CHEMBL4513216, “Probing the Open Global Health Chemical Diversity Library for Multistage-Active Starting Points for Next-Generation Antimalarials” (ACS Infect Dis, 2020).

The series can be described thus: Toxicity liver stage against HepG2, at 10uM. The format is cell-based. On the set-up: test concentration 10 uM, cell line HepG2-A16-CD81EGFP. The note with it: human, HepG2-A16-CD81EGFP cells; read-out: INHIBITION
Put shortly: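 Uninfected HepG2-A16-CD81EGFP cells, 3 × 10^3 per well, 1536-well, plated on prespotted compound at 10 μM final, parasite-free screening media added to match infected plates; puromycin 10 μM positive, DMSO 0.5% negative; run in parallel with 48 h PbLuc assay at 37 °C, 5% CO2; viability by CellTiter-Glo luminescence, normalized to controls.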
With `CCCS(=O)(=O)N1CCN(Cc2ccco2)CC1`, the cytotoxicity at 10 µM turned out to be 4.28%.
For `Cc1ccc(-c2c[nH]c([C@@H]3COCCN3Cc3cccnc3)n2)cc1`, the cytotoxicity at 10 µM amounted to 0.283%.
With `O=C1Nc2ccccc2/C1=C1\CCCCCN1`, the cytotoxicity at 10 µM is 13.6%.
As for `CSCCC(Nc1nc(C)cc(C)n1)C(=O)NC(C)(C)CO` (configuration not stated), the cytotoxicity at 10 µM is -5.15%.
For the compound `CNCc1ccc(Oc2cncc(C)n2)cc1`, the cytotoxicity at 10 µM was determined as 7.1%.
`c1cc(CN2CCc3c(CN4CCCC4)n[nH]c3C2)ccn1`: the cytotoxicity at 10 µM was -10.5%.
For the compound `Cc1ncnc2c1CCN(C(=O)c1cccnc1)CC2`, the cytotoxicity at 10 µM was 8.36%.
Regarding `CN1CCN(C(=O)c2cc(-c3cnc(N4CCCC4)nc3)cn2C)CC1`, the cytotoxicity at 10 µM is -1.43%.
On to `CC(C)NC(=O)N1CCN(C(=O)NC(C)C)CC2(CNC(=O)C2)C1`, for which the cytotoxicity at 10 µM stood at 3.3%.
Next, `Cc1cc(O)c(OCC(=O)/N=c2/[nH]c3c(s2)CCC3)cn1`: 10.4%; `CN(C)CC(=O)N1CCOCC2(C1)CN(c1ccccc1)C(=O)CO2` (configuration not stated): 0.00964%.
On to `Cc1nn(Cc2ccc(C(=O)NCCCN3CCCC3=O)o2)c(C)c1Cl`, for which the cytotoxicity at 10 µM is -10.2%.
As to `COc1ccc(C)cc1Nc1nc2c(C)nn(C)c2c(=O)n1C`, the cytotoxicity at 10 µM worked out at 3.96%.
Next, `O=C(CCn1ncc2c(Cl)cccc21)NCCCn1cccn1`: 6.25%; `Cc1noc(C)c1-c1cc(CCC2CN(CCC(N)=O)CCO2)ncn1` (configuration not stated): 6.11%; `CCC(=O)N1CCCCC1c1nc(O)c2c(n1)CN(C(C)=O)CC2` (configuration not stated): 0.525%.
With `Cc1ccnn1CCC(=O)N1CCCC2(C1)NC(=O)c1ccccc1O2` (configuration not stated), the cytotoxicity at 10 µM was -0.776%.
In the case of `Cc1nn(C)cc1NC(=O)CN1CCC(Oc2cnccn2)CC1`, the cytotoxicity at 10 µM was -4.19%.
In the case of `CNc1cc(C)nc(C2CCN(CCO)CC2)n1`, the cytotoxicity at 10 µM stood at 1.56%.
The same measure for `CC(=O)N1CCC(c2nn(C)c3nccnc23)C1` (configuration not stated): -21.1%; for `CN(C)C(=O)CCc1cncc(C2CCCN2Cc2ccccn2)n1` (configuration not stated): -3.94%; for `OCCN(CCO)Cc1ccc(Br)c2cccnc12`: 0.14%.
Next, `CC(C)(C)NC(=O)CNc1ncccn1`: -5.09%; `c1csc(-c2noc(CCCNC3CCc4ncnn4C3)n2)c1` (configuration not stated): -1.36%.
As for `CNC(=O)Cc1noc(-c2cc3c(s2)CCC(C)(C)C3)n1`, the cytotoxicity at 10 µM is 3.57%.
As to `N#CCCN(CC1CCOC1)S(=O)(=O)c1c(F)cccc1Cl` (configuration not stated), the cytotoxicity at 10 µM is -2.58%.
Take `Cc1c(NC(=O)NCCO)cccc1OC1CCCC1`: the cytotoxicity at 10 µM was -2.25%.
For `CCOCCC(=O)N(CCC#N)c1ccc(C)c(C)c1`, the cytotoxicity at 10 µM was 4.06%.
As to `CCCN(CC(F)(F)F)S(=O)(=O)c1cc(C(N)=O)n(C)c1`, the cytotoxicity at 10 µM was -4.15%.
The same measure for `Cc1ccc(S(=O)(=O)N2CCOCC2C#N)cc1Br` (configuration not stated): 6.08%.
Turning to `CNC(=O)C1CCCN1C(=O)NCCCc1cccc(F)c1` (configuration not stated), the cytotoxicity at 10 µM turned out to be 2.75%.
Consider `CC(C)(C)c1nccc(N2CCCCC2CCNS(C)(=O)=O)n1` (configuration not stated), for which the cytotoxicity at 10 µM stood at 8.83%.
Regarding `CC(CNC(=O)c1nnn(-c2ccccc2)c1C(F)(F)F)N(C)C` (configuration not stated), the cytotoxicity at 10 µM came to 2.19%.
For `CCn1nc(C)cc1C(=O)OCCNC(=O)c1ccccc1`, the cytotoxicity at 10 µM was found to be 1.44%.
Regarding `O=C(NCC1(O)CCSCC1)c1ccoc1`, the cytotoxicity at 10 µM is -6.61%.
In the case of `CCCNC(=O)CCNc1cncc(-n2nc(C)cc2C)n1`, the cytotoxicity at 10 µM is 5.3%.
Take `Cc1ccc(F)cc1C(=O)N1CCN(S(C)(=O)=O)[C@@H](C)C1`: the cytotoxicity at 10 µM is -2.53%.
`Cc1occc1CNC(=O)C1CCN(C(=O)OC(C)(C)C)C1` (configuration not stated): the cytotoxicity at 10 µM came to 3.67%.
Consider `COCCN1CCCN(C(=O)c2scnc2C)CC1`, for which the cytotoxicity at 10 µM was 5.27%.
Turning to `Cc1ccc(CNCC2CCN(CCO)CC2)cc1`, the cytotoxicity at 10 µM is -6.14%.
As to `Cc1nccn1-c1cc(CNC(=O)COCC2CC2)ccn1`, the cytotoxicity at 10 µM was 2.37%.
For `Brc1csc(CNCc2nnc3n2CCC3)c1`, the cytotoxicity at 10 µM worked out at 5.63%.
As for `Cc1ccc(C(C)(O)CNC(=O)c2scnc2C)o1` (configuration not stated), the cytotoxicity at 10 µM was -1.42%.
`COCc1ccccc1CNC(=O)CNc1ccccc1C(C)=O`: the cytotoxicity at 10 µM is 3.49%.
In the case of `COCCOc1ccc(NCc2cccc3cn[nH]c23)cn1`, the cytotoxicity at 10 µM was found to be 5.04%.
Take `CCC1CN(c2ncnc3nc[nH]c23)CCO1` (configuration not stated): the cytotoxicity at 10 µM is 19.5%.
`O=S(=O)(c1cccnc1)N1CCC(OCCCc2ccccc2)C1` (configuration not stated): the cytotoxicity at 10 µM turned out to be 9.31%.
For `CSCC(=O)NC1CCN(C(C)c2ccccc2)CC1` (configuration not stated), the cytotoxicity at 10 µM was found to be 3.63%.
`CC(CO)(NCc1noc(Cc2ccccc2)n1)C1CCCCC1` (configuration not stated): the cytotoxicity at 10 µM was -17.2%.
Take `Nc1cc2c(nn1)CCN(C(=O)c1ccc(Oc3cccnc3)cc1)C2`: the cytotoxicity at 10 µM was 6.27%.
Turning to `Cc1[nH]ncc1CCCNC(=O)N1CCOC(C)C1` (configuration not stated), the cytotoxicity at 10 µM stood at 3.14%.
The same measure for `O=C(NCc1cccnc1N1CCCCC1)c1ccc2c(c1)OCO2`: -3.76%.
The same measure for `Cc1cc(NS(=O)(=O)c2cnc3onc(C)c3c2)no1`: 4.43%.
`CC(C)(CNC(=O)OC(C)(C)C)NC(=O)C1CC(=O)N(C2CC2)C1` (configuration not stated): the cytotoxicity at 10 µM is 14.3%.
Next, `Cn1nc2c(cc1=O)CN(CC(=O)Nc1ccc(Cl)cn1)CC2`: 0.874%; `O=C1NCCO[C@H]2CN(C(=O)Cc3ccco3)CC[C@@H]12`: -105%.
On to `O=C(c1ccnnc1)N1C[C@H](OCC2CC2)[C@H]2COC[C@H]21`, for which the cytotoxicity at 10 µM is 0.0658%.
For `COCC1CC2(CCN(Cc3ccccn3)CC2)CN1C(C)C` (configuration not stated), the cytotoxicity at 10 µM was -7.16%.
Regarding `CC(=O)Nc1nc(C)c(S(=O)(=O)NCCc2ccccn2)s1`, the cytotoxicity at 10 µM was -5%.
Take `COc1ccc2c(c1)CC(C(=O)N(C)CCCc1cnn(C)c1)CO2` (configuration not stated): the cytotoxicity at 10 µM was -7.55%.
In the case of `C=C(C)COc1ccccc1C(=O)NCc1nc(C)cc(=O)[nH]1`, the cytotoxicity at 10 µM is -3.7%.
`CC1(Cc2ccc3c(c2)OCO3)CCCN(S(=O)(=O)N2CCCC2)C1` (configuration not stated): the cytotoxicity at 10 µM is -0.788%.
As for `COc1ccccc1OC1CN(C(=O)CN(C)Cc2ccncc2)C1`, the cytotoxicity at 10 µM was -3.09%.
Next, `O=C(CCN1CCOC(C(F)(F)F)C1)NCc1ccc(Cl)cc1` (configuration not stated): -9.93%; `CN1CCC(O)(CNC(=O)c2cc(COc3cccc(F)c3)[nH]n2)CC1`: 2.91%.
Turning to `COc1nc2ccccc2cc1C1CC(=O)Nc2n[nH]c(C3CCC3)c21` (configuration not stated), the cytotoxicity at 10 µM was -13.5%.
The same measure for `CN(C)S(=O)(=O)NCc1nc(-c2cccc(F)c2)c(-c2ccccn2)[nH]1`: -7.76%; for `O=C1O[C@@H]2CN(c3ccc(Cl)cn3)C[C@@H]2N1CCc1ccc(F)cc1`: -2.77%.
Turning to `O=C(NCc1cc2n(n1)CCCNC2)C1(c2ccccc2)CCCCC1`, the cytotoxicity at 10 µM was -10.6%.
Turning to `FC(F)(F)c1ccnc(N2CCCN(Cc3ccccn3)CC2)n1`, the cytotoxicity at 10 µM is -3.5%.
`O=S(=O)(NCc1ccccc1)N(Cc1ccccn1)CC1CCCO1` (configuration not stated): the cytotoxicity at 10 µM came out at 1.62%.
Turning to `Cc1nn2c(NCC(=O)NC3CC3)cc(-c3ccccc3)nc2c1C`, the cytotoxicity at 10 µM is -5.1%.
Consider `CC(=O)Nc1ccc(C(=O)Nc2cnc3n2CCCC3)cc1C`, for which the cytotoxicity at 10 µM came out at 0.271%.
Next, `Cc1ccc(OCC(C)NS(C)(=O)=O)cc1` (configuration not stated): 14.8%.
On to `Cc1ccccc1N1CCCN(C(=O)c2cn(C)c3ccccc23)CC1`, for which the cytotoxicity at 10 µM is -11.2%.
With `CCCc1nc(C)cc(N2CCC3(CCC(=O)N(CC4CC4)C3)CC2)n1`, the cytotoxicity at 10 µM is 14.9%.
As for `COc1cc(C(=O)N2CCCC2c2noc(C(C)C)n2)on1` (configuration not stated), the cytotoxicity at 10 µM was -12.4%.
For `c1cc(COc2ccc(CNC3CCc4ncnn4C3)cc2)ccn1` (configuration not stated), the cytotoxicity at 10 µM is -0.279%.
With `CCn1ccnc1CN1CCN(CCC(=O)NC2CCCCC2)CC1`, the cytotoxicity at 10 µM is -12.3%.
Take `CN(C)c1cc(CNC(=O)Nc2nncs2)ccn1`: the cytotoxicity at 10 µM is -20.5%.
With `Cc1nc(C)n(CC2CCCN(CCC(=O)N3CCOCC3)C2)n1` (configuration not stated), the cytotoxicity at 10 µM was -6.7%.
On to `CC(C)C(=O)NCc1ccc(-n2cncn2)nc1`, for which the cytotoxicity at 10 µM is 0.239%.
Consider `CNS(=O)(=O)c1ccc(C(=O)N2CCCC2c2ccccc2)o1` (configuration not stated), for which the cytotoxicity at 10 µM is -7.67%.
The same measure for `Cc1nc(-c2ccc(F)c(F)c2)cc(C2CCNCC2)n1`: 2.04%; for `Cc1ccc2c(n1)N(CCn1cccn1)CCN(C(=O)CC1CC1)C2`: -5.58%; for `Cc1noc(C)c1CN1C[C@H](OCC2CC2)[C@H]2OCCC[C@H]21`: -14.9%.
`CCOCC1CN(Cc2ccccn2)Cc2nn(CC3CC3)cc21` (configuration not stated): the cytotoxicity at 10 µM is -0.966%.
Turning to `CN(C)C(=O)CO[C@@H]1CN(Cc2ccccc2F)[C@@H]2CCCO[C@@H]21`, the cytotoxicity at 10 µM is -3.81%.
In the case of `COCCN1C[C@@H]2CN(Cc3cccc(F)c3)CCC[C@]2(C(=O)O)C1`, the cytotoxicity at 10 µM came to 0.928%.
As for `Cc1nnc([C@]23COC[C@H]2CN(S(=O)(=O)c2cccnc2)C3)o1`, the cytotoxicity at 10 µM was -97.8%.
As to `O=C(c1cccnc1)N1CCC2(CC1)COC(COc1ccccn1)C2` (configuration not stated), the cytotoxicity at 10 µM was -0.735%.
Consider `COCCN1CCN(c2ccc(C)nn2)Cc2cccnc21`, for which the cytotoxicity at 10 µM was -3.68%.
The same measure for `O=C(c1ccc(F)cc1)N1CCN2C[C@H](OCc3ccccn3)C[C@H]2C1`: 2.8%; for `CS(=O)(=O)NC[C@@H]1OC[C@H]2CN(C(=O)c3ccccn3)CC[C@H]21`: -7.47%; for `O=C(CC1CC1)N[C@@H]1CN(Cc2ccco2)C[C@@H]2CCCO[C@@H]21`: -1.63%.
Regarding `CCc1nc(C)cc(N2CCN(C(=O)[C@@H]3C[C@H]4C=C[C@@H]3C4)CC2)n1`, the cytotoxicity at 10 µM came out at 5.68%.
Take `Cc1ccc(C(=O)N2[C@@H]3CC[C@H]2CC(=O)N(C)C3)c(=O)[nH]1`: the cytotoxicity at 10 µM was found to be 4.23%.
